For assay [1], the system named is Trypanosoma brucei rhodesiense. The assay can be described thus: Antitrypanosomal activity against Trypanosoma brucei rhodesiense. The format is functional, organism-based.
In the next assay the test system is Plasmodium falciparum. The assay can be described thus: Antiplasmodial activity against chloroquine and pyrimethamine-resistant Plasmodium falciparum K1 in erythrocytes by [3H]hypoxanthine uptake. The format is functional, organism-based.
The subject of another assay is Trypanosoma cruzi. The assay can be described thus: Antitrypanosomal activity against Trypanosoma cruzi in rat L6 cells. The format is functional, organism-based.
Another assay has as its system L6. The assay can be described thus: Cytotoxicity against rat L6 cells. The format is cell-based. The method in brief: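 Rat skeletal myoblast (L-6) line; cytotoxicity values reported in µg/mL.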

In brackets after ≈: the same amount, converted by molar mass.

One may read the IC50 as the concentration at which inhibition is half-maximal. With `COc1cccc2c(-c3ccc4cc(C)nc(C)c4c3O)c(C)cc(OC)c12`, the IC50 in assay [1] came out at 5.6 µg/mL (≈ 15 µM); in the assay on Plasmodium falciparum, 3.9 µg/mL (≈ 10.4 µM); in the assay with Trypanosoma cruzi, 54 µg/mL (≈ 145 µM).

`O=C(Cn1ccnc1[N+](=O)[O-])NCc1ccccc1` [BENZNIDAZOLE]: the IC50 with Trypanosoma cruzi amounted to 0.55 µg/mL (≈ 2.11 µM).

For `COc1cc(C)c(-c2ccc3cc(C)nc(C)c3c2O)c2cccc(O)c12` [ENT-DIONCOPHYLLEINE A], the IC50 in assay [1] worked out at 1.4 µg/mL (≈ 3.9 µM); in the assay with L6 it was 20.6 µg/mL (≈ 57.3 µM); in the assay on Plasmodium falciparum, 3.1 µg/mL (≈ 8.62 µM); with Trypanosoma cruzi, 21.8 µg/mL (≈ 60.7 µM).

Take `COc1ccc(-c2ccc3cc(C)nc(C)c3c2O)c2cc(C)cc(OC)c12` [DIONCOPHYLLEINE D]: the results for the IC50 (in assay [1]; in the assay on Plasmodium falciparum; in the assay on Trypanosoma cruzi) were 4.7 µg/mL (≈ 12.6 µM), 0.5 µg/mL (≈ 1.34 µM) and 24.3 µg/mL (≈ 65.1 µM), respectively.

Values taken from ChEMBL document CHEMBL1158754, “ent-Dioncophylleine A and related dehydrogenated naphthylisoquinoline alkaloids, the first Asian dioncophyllaceae-type alkaloids, from the "new"plant species Ancistrocladus benomensis” (J Nat Prod, 2005).
